The structures appear in SMILES notation. Activity calls are given as the source filed them. The rule behind the calls is not given here.

The subject of assay [1] is Escherichia coli. The assay can be described thus: Inhibition of intrinsic ATPase activity of Escherichia coli SecA expressed in Escherichia coli BL21.19 cells assessed as hydrolysis of ATP at 200 uM after 2 hrs by malachite green colorimetric method. The essentials: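 Single-concentration screen: compound at 200 µM with His-tagged ecSecA at 0.5 µM (50 µg/ml) and 100 µM ATP, 37 °C, 2 h. Buffer was 50 mM Tris–HCl, 50 mM KCl, 5 mM MgCl2, 0.4 mg/ml BSA, pH 8.0. Free Pi was detected with malachite green reagent (20 min rt, absorbance 660 nm).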

Assay [2] can be described thus: Inhibition of intrinsic ATPase activity of Escherichia coli SecA expressed in Escherichia coli BL21.19 cells assessed as hydrolysis of ATP after 2 hrs by malachite green colorimetric method. The essentials: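 Recombinant His-tagged ecSecA at 0.5 µM (50 µg/ml) was incubated at 37 °C with 100 µM ATP and compound (0–200 µM) for 2 h. Buffer was 50 mM Tris–HCl, 50 mM KCl, 5 mM MgCl2, 0.4 mg/ml BSA, pH 8.0. Released Pi was read with malachite green (20 min rt, 660 nm). Rates were taken relative to no-compound, and IC50 was fitted by nonlinear regression from three independent experiments.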

The subject of assay [3] is Staphylococcus aureus. Description: Inhibition of intrinsic ATPase activity of Staphylococcus aureus SecA expressed in Escherichia coli BL21.19 cells assessed as hydrolysis of ATP after 2 hrs by malachite green colorimetric method. Particulars: dose or concentration not given here. An outline of the steps:
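His-tagged saSecA1 at 4 µM (400 µg/ml) was incubated at 28 °C for 2 h with 100 µM ATP. Buffer was 50 mM HEPES, 50 mM KCl, 2 mM MgCl2, 0.4 mg/ml BSA, pH 7.5. Liberated Pi was quantified with malachite green (20 min room temperature, 660 nm).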

The nature of assay [4]: Inhibition of ATPase activity of Escherichia coli SecA expressed in Escherichia coli BL21.19 cells assessed as hydrolysis of ATP after 2 hrs using Dixon plot analysis by malachite green colorimetric method.
The subject of assay [5] is Escherichia coli. The assay can be described thus: Mixed-type inhibition of ATPase activity of Escherichia coli SecA expressed in Escherichia coli BL21.19 cells assessed as hydrolysis of ATP after 2 hrs using MM equation at 25 to 200 uM by malachite green colorimetric method.

On to `COCCNc1nc2nc(N)nc(N3CCOCC3)c2s1`, for which, in assay [1], the outcome was Active.

For `Nc1nc(-c2ccc(F)cc2)c2sc(N3CCNCC3)nc2n1`, in assay [1], the inhibition came to 35%.

For `CC(=O)N1CCN(c2nc(N)nc3nc(-c4ccc(F)cc4)sc23)CC1`, the inhibition in assay [1] was found to be 50%.

On to `Nc1nc(N2CCOCC2)c2sc(/C=C/c3ccccc3)nc2n1`, for which, in assay [2], the IC50 was 197 µM. For the same compound, the inhibition in assay [1] was 70%; in assay [3], 40%.

For `Nc1nc(N2CCN(C(=O)COc3ccc(Cl)cc3)CC2)c2sc(-c3ccc(F)cc3)nc2n1`, the inhibition in assay [1] came out at 50%.

For the compound `Cc1cccc(NC(=O)N2CCN(c3nc(N)nc4nc(-c5ccc(F)cc5)sc34)CC2)c1`, in assay [3], the inhibition was determined as 40%.

As to `Nc1nc(-c2ccc(F)cc2)c2sc(N3CCN(C(=O)COc4ccc(Cl)cc4)CC3)nc2n1`, the Ki in assay [4] worked out at 60 µM. Further, in assay [2], the IC50 amounted to 135 µM. In addition, in assay [1], the inhibition was 76%. The inhibition entry in assay [5] is “Active”.

Regarding `Nc1nc(N2CCOCC2)c2sc(N3CCOCC3)nc2n1`, the result in assay [1] was Active.

Take `Cc1cccc(NC(=O)N2CCN(c3nc4nc(N)nc(-c5ccc(F)cc5)c4s3)CC2)c1`: the inhibition in assay [1] was 50%; in assay [3], 40%.

Regarding `COCCNc1nc2nc(N)nc(-c3ccc(F)cc3)c2s1`, in assay [1], the inhibition is 50%.

With `Nc1nc(N2CCOCC2)c2sc(-c3ccc(F)cc3)nc2n1`, the result in assay [1] was Active.

In the case of `Nc1nc(N2CCOCC2)c2sc(C#Cc3ccccc3)nc2n1`, the outcome in assay [1] was Active. For the same compound, in assay [3], the inhibition came out at 40%.

Take `CC(C)(C)OC(=O)N1CCN(c2nc3nc(N)nc(-c4ccc(F)cc4)c3s2)CC1`: the inhibition in assay [1] is 50%.
